Assays:
[1] = biological target: T1, GABA-A receptor; anion channel (Rattus norvegicus) (UniProt O09028+P15431+P18506+P18508+P19969+P20236+P23574+P23576+P28471+P28473+P30191+P62813+P63079+P63138+Q91ZM7+Q9ES14); experiment: Maximum Binding affinity for picrotoxinin (GABA-A) receptor of rat cerebral cortex; format: tissue-based
Summary of the method: (§1)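 Saturation binding on rat cerebral cortex membranes in 50 mM Tris-citrate using 1-300 nM 35[S]-TBPS with test compound near its IC50, triplicate, 90 min at 25 °C. Filtration and scintillation counting. Kd and Bmax from Scatchard analysis; two or three experiments.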

[2] = biological target: GABA-A receptor; anion channel; experiment: Displacement of 35[S]-TBPS from picrotoxinin (GABA-A) receptor of rat neuronal membranes; format: cell membranes, Membrane
Summary of the method: (§2)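 Female Sprague-Dawley rat cerebral cortex membranes, washed and held in 50 mM Tris-citrate pH 7.5. 2 nM 35[S]-TBPS in NaBr with test compound, triplicate, 90 min at 25 °C. Filtration and scintillation counting; nonspecific binding with 10 μM TBPS or 100 μM picrotoxinin. IC50 by logistic fit of at least five concentrations; two or three experiments.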

[3] = biological target: GABA-A receptor; anion channel; experiment: Dissociation constant from displacement of 35[S]-TBPS binding from picrotoxinin (GABA-A) receptor of rat cerebral cortex; format: tissue-based; summary of the method: as §1
[4] = Dose at which 50% of the mice failed the rotarod neurotoxicity test; conditions: mouse, in vivo
Summary of the method: (§3)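 Female CF-1 mice (6-8 weeks) given test compound ip in 30% PEG, 5-10 mice/dose. Neurotoxicity scored as failure on the rotorod test. TD50 derived by log10 probit analysis of dose-response data.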

[5] = biological target: T1, GABA-A receptor; anion channel (Rattus norvegicus); experiment: Percent response relative to current produced by 10 uM GABA in rat hippocampal cells; format: functional, cell-based; conditions: Hippocampus
[6] = Toxic dose at which 50% of the mice failed the rotarod neurotoxicity test; format: toxicity; conditions: mouse, in vivo; summary of the method: as §3
[7] = tested on: Mus musculus; experiment: Effective dose at which 50% of the mice were protected from clonic seizures induced by pentylenetetrazole (85 mg/kg); format: functional
Summary of the method: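 Female CF-1 mice, 6-8 weeks old, dosed ip with test compound in 30% PEG (5-10 mice/dose). Non-convulsant compounds then challenged with PTZ 85 mg/kg given as 0.85% solution in 0.9% NaCl. Mice observed 30 min for seizures.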

[8] = biological target: T1, GABA-A receptor; anion channel (Rattus norvegicus); experiment: Percent response relative to current produced by 1 uM GABA in rat hippocampal cells; conditions: Hippocampus
[9] = biological target: T1, GABA-A receptor; anion channel (Rattus norvegicus); experiment: Percent response relative to current produced by 1 uM GABA in rat hippocampal cells; format: functional, cell-based; conditions: Hippocampus
Summary of the method: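 Whole-cell patch clamp of hippocampal neurons cultured from 1-day-old female Sprague-Dawley pups, 10-21 days in culture, held at -30 mV, CsCl-based pipette solution. 1 μM GABA with compound (10 mM or 1 mM) applied 2 s. Current expressed relative to the mean of GABA controls before and after; only ±10% recovery kept; mean ± SEM.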

[10] = biological target: GABA-A receptor; anion channel; experiment: Inhibition of 35[S]-TBPS binding to GABA-A (picrotoxin) receptor of rat neuronal membranes; format: cell membranes, Membrane; summary of the method: as §2
[11] = […] dose at which 50% of the mice have clonic convulsions; conditions: mouse, in vivo; read-out: CD50 (the source's name)
Summary of the method: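 Female CF-1 mice, 6-8 weeks old; test compound in 30% PEG given ip at 5-10 mice/dose. Animals observed 30 min for clonic seizures after injection. CD50 derived by log10 probit analysis from the number of animals with clonic seizures.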

| Compound | Bmax (pM (mg of protein)-1) [1] | IC50 [2] | Kd [3] | TD50 [4] | Response [5] | TD50 [6] | ED50 [7] | Response [8] | Response [9] | IC50 [10] | TD50 [11] |
| --- | --- | --- | --- | --- | --- | --- | --- | --- | --- | --- | --- |
| C[C@@H]1CC[C@H](C)C12CCOC2=O (stereo partly drawn) | 0.54 | 780 nM | 38.5 nM | > 500 mg/kg | 198% |  |  |  |  |  |  |
| CC1CCCC12CCOC2=O (stereo not drawn) | 0.93 | 680 nM | 39.5 nM |  | 252% | > 500 mg/kg |  |  |  |  |  |
| O=C1OCCC12CCCC2 | 1.04 | 810 nM | 48.8 nM |  |  |  | 385 mg/kg | 220% |  |  |  |
| CC(C)C1(C)CCOC1=O (stereo not drawn) | 0.99 | 740 nM | 47 nM |  |  |  |  |  | 116% |  |  |
| CCC1(C)CCOC1=O (stereo not drawn) | 1.27 | 2280 nM | 80.7 nM |  | 170% |  |  |  |  |  |  |
| C[C@@H]1CC12CCOC2=O (stereo partly drawn) | 1.14 | 3410 nM | 40.4 nM |  | 48% | > 500 mg/kg | 259 mg/kg |  |  |  |  |
| O=C1OCCC12CC2 |  |  |  |  | 62% | > 500 mg/kg |  |  |  | > 10000 nM |  |
| CC1(C)CCOC1=O |  |  |  |  | 41% | > 500 mg/kg | > 500 mg/kg |  |  | 9200 nM |  |
| C[C@H]1CC12CCOC2=O (stereo partly drawn) | 1.27 | 7170 nM | 44.1 nM |  | 149% | > 300 mg/kg | 210 mg/kg |  |  |  |  |
| CC1(C)CCCC12CCOC2=O (stereo not drawn) | 1 | 360 nM | 41.8 nM |  | 327% | 10 mg/kg |  |  |  |  |  |
| CCC1(C(C)C)CCOC1=O (stereo not drawn) | 1.5 | 240 nM | 35.2 nM |  | 222% | > 300 mg/kg | 169 mg/kg |  |  |  |  |
| CC1(C)CC12CCOC2=O (stereo not drawn) | 0.86 | 1140 nM | 35.4 nM | 254 mg/kg |  |  | 221 mg/kg |  | 247% |  |  |
| C[C@H]1CC[C@H](C)C12CCOC2=O | 1.04 | 200 nM | 35.6 nM |  |  |  |  |  | 80% |  | 198 mg/kg |
| CC(C)C1(C(C)C)CCOC1=O | 1.49 | 220 nM | 33.4 nM |  | 328% |  |  |  |  |  | 137 mg/kg |
| CCC1(C(C)(C)C)CCOC1=O (stereo not drawn) | 1.54 | 310 nM | 46.8 nM |  |  |  |  |  | 47% |  | 133 mg/kg |
| CCC1(CC)CCOC1=O | 1.51 | 750 nM | 37.2 nM |  | 301% |  |  |  |  |  |  |

Source: ChEMBL document CHEMBL1127746, “Alpha-spirocyclopentyl- and alpha-spirocyclopropyl-gamma-butyrolactones: conformationally constrained derivatives of anticonvulsant and convulsant alpha,alpha-disubstituted gamma-butyrolactones” (J Med Chem, 1994)
